This note sets out measurements from PMC5982514 (Biochemistry, 2018).

Assay type in all cases: biochemical
For assay [1], the system named is BTK, SYK, ABL, SRC, ALK, EGFR and FLT3. As to the kind of experiment: Kinetic analysis across seven PTKs. The settings on record: for substrate activity for all kinases tested: panel screen and seven PTKs. The gist of the method:
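Kinetics on seven kinases. Final enzyme: 0.3 ng/μL ABL/BTK/SRC/SYK, 1.5 ng/μL FLT3, 2.7 ng/μL ALK/EGFR. Lys-modified peptides at 1–150 μM with 50 μM [γ-33P]ATP, 30 °C; spotted on P81 at 10/20/30 min. Michaelis–Menten fit, or kcat/Km from linear slope (≤75 μM); three runs (FLT3 two).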

A further assay has as its target Abl (Homo sapiens, UniProt P00519). The experiment in a line: Michaelis-Menten kinetic analysis, Abl. The settings on record: for catalytic parameters compared with consensus peptides: consensus peptides of ref [15].
A further assay deals with Src (GST fusion) (Homo sapiens, UniProt P12931). As to the kind of experiment: Michaelis-Menten kinetic analysis, Src. The settings on record: consensus peptides of ref [15]. The gist of the method:
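GST-SRC from HEK293T, glutathione-Sepharose purified, 0.3 ng/μL final. Peptides with C-terminal Gly→Lys at 1–150 μM, in HEPES pH 7.5/NaCl/MgCl2/DTT/Tween 20 with 50 μM [γ-33P]ATP at 30 °C. Aliquots at 10, 20 and 30 min spotted on P81, H3PO4-washed, phosphorimaged. Initial rates fit to Michaelis–Menten, or kcat/Km from linear slope (≤75 μM); mean ± SEM of three experiments.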

The target in a further assay is BTK (GST fusion) (Homo sapiens, UniProt Q06187). The experiment in a line: Michaelis-Menten kinetic analysis, BTK. The gist of the method:
(§1)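 GST-fused kinases were expressed in HEK293T and purified on glutathione Sepharose, then used at 0.3 ng/μL. Peptides (Lys-substituted C-termini) were titrated from 1 to 150 μM with 50 μM [γ-33P]ATP (0.025 μCi/μL) in HEPES pH 7.5/NaCl/MgCl2/DTT/Tween 20 buffer at 30 °C. Aliquots at 10–30 min went onto P81 paper for phosphorimaging. kcat/Km came from a Michaelis–Menten fit or the linear slope (≤75 μM). Three experiments.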

A further assay addresses ALK (His6-ALK^1090–1416) (Homo sapiens, UniProt Q9UM73). As to the kind of experiment: Michaelis-Menten kinetic analysis, ALK. The following applies: kcat/Km of peptide 2 over peptide 5, mean±sem, three experiments. The gist of the method: (§2)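 His6-tagged intracellular kinase domains were expressed and purified from Sf9 cells and used at 2.7 ng/μL final. Peptides were varied over 1–150 μM with 50 μM [γ-33P]ATP (0.025 μCi/μL) in pH 7.5 HEPES buffer containing 10 mM MgCl2 at 30 °C. Aliquots taken at 10, 20 and 30 min were captured on P81 paper, washed in 75 mM H3PO4 and phosphorimaged. Rates were fitted to Michaelis–Menten, or kcat/Km was taken from the linear slope (≤75 μM). Three experiments.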

In the next assay the target is T1, FLT3 (GST-FLT3^564–993) (Homo sapiens, UniProt P36888).
T1 sequence (P36888 564-993): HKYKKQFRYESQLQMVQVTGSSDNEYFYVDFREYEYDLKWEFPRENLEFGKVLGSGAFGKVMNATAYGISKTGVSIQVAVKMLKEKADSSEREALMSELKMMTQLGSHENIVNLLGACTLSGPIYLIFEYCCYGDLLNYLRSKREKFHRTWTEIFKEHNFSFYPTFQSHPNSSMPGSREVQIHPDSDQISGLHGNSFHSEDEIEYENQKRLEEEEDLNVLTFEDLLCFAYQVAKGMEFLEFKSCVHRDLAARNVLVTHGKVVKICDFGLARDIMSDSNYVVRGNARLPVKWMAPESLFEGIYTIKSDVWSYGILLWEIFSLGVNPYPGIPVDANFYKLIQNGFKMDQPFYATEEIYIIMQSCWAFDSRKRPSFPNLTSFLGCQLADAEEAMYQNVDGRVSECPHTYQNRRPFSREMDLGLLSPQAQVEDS
As to the kind of experiment: Michaelis-Menten kinetic analysis, FLT3. The settings on record: kcat/Km of peptide 2 over peptide 5, mean±sem, two experiments. The gist of the method: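 GST-FLT3 (residues 564–993) was expressed in HEK293T, glutathione-purified and used at 1.5 ng/μL. Peptides at 1–150 μM were reacted with 50 μM [γ-33P]ATP (0.025 μCi/μL) in 50 mM HEPES pH 7.5, 10 mM MgCl2, 1 mM DTT at 30 °C. Timepoints at 10, 20 and 30 min were spotted on P81 paper and phosphorimaged. Initial rates were fitted to Michaelis–Menten, or kcat/Km was derived from the slope up to 75 μM. Two experiments.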

The next assay has as its target Syk (GST fusion) (Homo sapiens, UniProt P43405). As to the kind of experiment: Michaelis-Menten kinetic analysis, Syk. The settings on record: kcat/Km of peptide 2 over peptide 5, mean±sem, three experiments. The gist of the method:
as §1

Another assay addresses EGFR (His6-EGFR^672–998) (Homo sapiens, UniProt P00533). The experiment in a line: Michaelis-Menten kinetic analysis, EGFR. The gist of the method: as §2
Setting [2] is: kcat/Km of peptide 2 over peptide 5, mean±sem, three experiments.

Chain of Abl (P00519 whole entry, the tested form may be a part): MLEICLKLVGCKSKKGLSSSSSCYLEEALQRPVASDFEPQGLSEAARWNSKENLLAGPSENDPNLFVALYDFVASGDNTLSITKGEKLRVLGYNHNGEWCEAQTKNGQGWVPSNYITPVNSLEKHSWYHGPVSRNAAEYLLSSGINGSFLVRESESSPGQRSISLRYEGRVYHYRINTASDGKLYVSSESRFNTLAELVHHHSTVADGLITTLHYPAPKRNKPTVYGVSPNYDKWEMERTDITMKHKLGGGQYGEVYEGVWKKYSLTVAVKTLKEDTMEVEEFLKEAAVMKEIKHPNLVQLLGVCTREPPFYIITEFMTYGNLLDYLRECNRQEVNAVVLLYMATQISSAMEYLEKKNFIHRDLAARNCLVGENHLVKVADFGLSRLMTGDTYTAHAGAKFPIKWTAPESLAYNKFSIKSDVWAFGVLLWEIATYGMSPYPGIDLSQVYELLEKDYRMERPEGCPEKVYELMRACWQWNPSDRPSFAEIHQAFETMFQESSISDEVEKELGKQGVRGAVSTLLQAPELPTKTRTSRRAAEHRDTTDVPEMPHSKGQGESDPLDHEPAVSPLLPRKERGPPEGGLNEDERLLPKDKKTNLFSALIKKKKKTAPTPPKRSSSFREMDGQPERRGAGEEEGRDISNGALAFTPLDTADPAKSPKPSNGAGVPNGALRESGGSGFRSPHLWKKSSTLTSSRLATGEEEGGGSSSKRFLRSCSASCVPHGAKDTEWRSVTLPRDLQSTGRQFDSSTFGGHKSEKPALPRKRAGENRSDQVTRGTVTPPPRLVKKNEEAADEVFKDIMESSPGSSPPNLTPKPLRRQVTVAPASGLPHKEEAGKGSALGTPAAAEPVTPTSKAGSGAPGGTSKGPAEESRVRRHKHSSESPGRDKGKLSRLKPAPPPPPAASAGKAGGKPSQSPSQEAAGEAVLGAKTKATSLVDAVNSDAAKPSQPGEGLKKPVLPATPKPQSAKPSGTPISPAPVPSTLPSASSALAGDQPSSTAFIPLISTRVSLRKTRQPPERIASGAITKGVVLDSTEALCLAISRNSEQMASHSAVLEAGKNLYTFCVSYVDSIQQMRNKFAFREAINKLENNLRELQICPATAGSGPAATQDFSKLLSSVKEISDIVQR
Chain of BTK (GST fusion) (Q06187 whole entry, the tested form may be a part): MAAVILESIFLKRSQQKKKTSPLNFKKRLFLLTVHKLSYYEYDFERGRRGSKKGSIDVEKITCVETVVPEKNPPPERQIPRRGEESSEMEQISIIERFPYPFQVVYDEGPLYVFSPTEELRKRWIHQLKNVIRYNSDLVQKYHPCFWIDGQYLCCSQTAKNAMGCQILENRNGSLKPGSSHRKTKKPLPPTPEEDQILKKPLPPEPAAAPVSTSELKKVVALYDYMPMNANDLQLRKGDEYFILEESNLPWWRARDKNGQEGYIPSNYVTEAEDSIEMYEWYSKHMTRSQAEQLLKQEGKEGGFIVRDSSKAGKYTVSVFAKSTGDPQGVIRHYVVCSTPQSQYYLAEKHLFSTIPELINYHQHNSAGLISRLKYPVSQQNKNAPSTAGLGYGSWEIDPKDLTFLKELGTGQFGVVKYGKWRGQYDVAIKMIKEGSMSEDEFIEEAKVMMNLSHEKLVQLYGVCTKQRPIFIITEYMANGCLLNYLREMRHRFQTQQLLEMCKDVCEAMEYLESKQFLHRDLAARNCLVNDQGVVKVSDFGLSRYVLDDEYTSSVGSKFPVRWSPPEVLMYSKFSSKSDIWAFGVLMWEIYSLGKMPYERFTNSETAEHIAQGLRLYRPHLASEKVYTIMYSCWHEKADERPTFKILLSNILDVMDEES
Chain of ALK (His6-ALK^1090–1416) (Q9UM73 1090-1416): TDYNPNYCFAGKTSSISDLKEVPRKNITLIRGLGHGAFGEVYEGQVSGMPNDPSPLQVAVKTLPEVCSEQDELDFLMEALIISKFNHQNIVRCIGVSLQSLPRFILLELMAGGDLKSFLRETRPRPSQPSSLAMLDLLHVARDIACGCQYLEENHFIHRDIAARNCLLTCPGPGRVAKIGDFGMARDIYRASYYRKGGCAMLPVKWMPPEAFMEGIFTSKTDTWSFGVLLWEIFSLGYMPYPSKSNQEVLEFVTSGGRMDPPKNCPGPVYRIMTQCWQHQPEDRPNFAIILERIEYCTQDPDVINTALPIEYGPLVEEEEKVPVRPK

Regarding DEAIYATVA [Peptide 5], the “preference of NRTKs” value in assay [1] (NRTKs among the kinases examined, peptide 5 vs peptide 2) is “the reverse preference was seen for NRTKs”. Further, in assay [1], the “substrate activity for all kinases tested” value is reported as “successful substrates for all kinases tested”. Also, the “catalytic parameters compared with consensus peptides” value at Abl and at Src (GST fusion) was “rivaled those determined with consensus peptides” each time. The “kinase preference between peptides 2 and 5” value at Abl (specificity constant) and at BTK (GST fusion) (specificity constant) was “more substantial preference” in each case.

On to EDPIYVTLE [Peptide 2], for which the “2/5 kcat/Km ratio” value at ALK (His6-ALK^1090–1416) stood at 1.23 ± 0.02; at FLT3 (GST-FLT3^564–993), 1.43 ± 0.07; at Abl (setting [2]), 0.13 ± 0.01; at Syk (GST fusion) it was 1.8 ± 0.2; at EGFR (His6-EGFR^672–998) (setting [2]), 5.8 ± 0.2; on BTK (GST fusion) (setting [2]), 0.31 ± 0.01. Moreover, the “preference of RTKs” value in assay [1] (RTKs among the kinases examined, generally, peptide 2 vs peptide 5) is “generally preferred over peptide 5 for RTKs”. For the same sequence, in assay [1], the “substrate activity for all kinases tested” value is listed as “successful substrates for all kinases tested”. The “catalytic parameters compared with consensus peptides” value on Abl and on Src (GST fusion) was “rivaled those determined with consensus peptides” each time. In addition, the “kinase preference between peptides 2 and 5” value at EGFR (His6-EGFR^672–998) (specificity constant) was “more substantial preference”.
